Laboratory results taken from ChEMBL document CHEMBL6074622, “8-l-Cystinyl Bis(1,8-diazaspiro[4.5]decane) as an Orally Bioavailable l-Cystine Crystallization Inhibitor for Cystinuria” (ACS Med Chem Lett, 2024).
pEC50: −log10 of the molar value.

Assays:
[1] = Toxicity in SLC3A1-knockout male mouse assessed as body weight at 150 micromol/kg, po administered daily for 8 weeks (reference value: 20.3 +/- 2.1 g); assay type: organism-based; details: in vivo, 1344 h, dose 150 µmol/kg
[2] = AUC (0 to t) in Slc3a1-knockout mouse by measuring (2R)-2-amino-3-[[(2R)-2-amino-3-(1,8-diazaspiro[4.5]decan-8-yl)-3-oxo-propyl]disulfanyl]propanoic acid metabolite at 150 micromol/kg, po or 30 micromol/kg, iv measured upto 24 hrs by LC-MS/MS analysis; assay type: ADME, organism-based; details: in vivo, dose 150 µmol/kg
In short: (§1)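 Male Slc3a1-knockout mice (4 per route) dosed once by oral gavage in normal saline (150 μmol/kg) or by tail vein injection (30 μmol/kg). Saphenous-vein blood drawn into heparinized capillaries before dosing and at 5, 15, 30 min and 1, 4, 8, 24 h. Plasma stored at −80 °C. Parent and mixed-disulfide metabolite M1 quantitated by LC-MS/MS against synthetic M1. Oral bioavailability derived from oral versus iv exposure.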

Cystine [3] = assay: Inhibition of L-cystine crystallization in aqueous solution assessed as ratio of step velocity in presence of compound to step velocity measured initially in absence of compound at 15 uM by atomic force microscopic analysis
In short: (§2)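 AFM on the {0001} face of L-cystine crystals. Crystals were regrown for 20 min under flowing supersaturated 2 mM L-cystine (20 mL/h). {1010} step velocity was measured without inhibitor (V0), then with inhibitor at 15, 30 or 45 μM (V). Images were taken about 25 min after inhibitor injection. Result reported as a V/V0 range.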

[4] = (§3) Observed apparent volume of distribution during terminal phase in Slc3a1-knockout mouse at 150 micromol/kg, po or 30 micromol/kg, iv measured upto 24 hrs by LC-MS/MS analysis; assay type: ADME, organism-based; details: in vivo, dose 150 µmol/kg; in short: as §1
[5] = Half life in Slc3a1-knockout mouse by measuring (2R)-2-amino-3-[[(2R)-2-amino-3-(1,8-diazaspiro[4.5]decan-8-yl)-3-oxo-propyl]disulfanyl]propanoic acid metabolite at 150 micromol/kg, po or 30 micromol/kg, iv measured upto 24 hrs by LC-MS/MS analysis; assay type: ADME, organism-based; details: in vivo, dose 150 µmol/kg; in short: as §1
[6] = Drug level in SLC3A1-knockout mouse urine assessed as (2R)-2-amino-3-[[(2R)-2-amino-3-(1,8-diazaspiro[4.5]decan-8-yl)-3-oxo-propyl]disulfanyl]propanoic acid metabolite concentration in urine at 30 micromol/kg, iv measured after 24 hrs; assay type: ADME, organism-based; details: in vivo, dose 30 µmol/kg, read-out: Ct
In short: (§4)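 Urine was collected 24 and 48 h after dosing. Parent and mixed-disulfide metabolite were measured, with the metabolite quantitated against chemically synthesized standard.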

[7] = Drug metabolism in Slc3a1-knockout mouse assessed as (2R)-2-amino-3-[[(2R)-2-amino-3-(1,8-diazaspiro[4.5]decan-8-yl)-3-oxo-propyl]disulfanyl]propanoic acid metabolite formation; assay type: ADME
[8] = Toxicity in SLC3A1-knockout male mouse assessed as animal death at 150 micromol/kg, po administered daily for 4 weeks; assay type: organism-based; details: in vivo, 672 h, dose 150 µmol/kg
Cystine [9] = assay: Inhibition of L-cystine crystallization in aqueous solution assessed as ratio of step velocity in presence of compound to step velocity measured initially in absence of compound at 45 uM by atomic force microscopic analysis; in short: as §2
Cystine [10] = assay: Inhibition of L-cystine crystallization in aqueous solution assessed as ratio of step velocity in presence of compound to step velocity measured initially in absence of compound at 30 uM by atomic force microscopic analysis; in short: as §2
[11] = Toxicity in SLC3A1-knockout male mouse assessed as animal death at 150 micromol/kg, po administered daily for 8 weeks; assay type: organism-based; details: in vivo, 1344 h, dose 150 µmol/kg
In short: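 Slc3a1-knockout male mice, 6 weeks old, bred by Slc3a1 × Slc3a1 mating; one pup per mating treated, one or more littermates as controls. Compound dissolved in water (18.9 mg/mL) and given by daily gavage of 100 μL (150 μmol/kg) for 8 weeks; controls received 100 μL water. Mice were sacrificed at study end, and kidneys and bladders were weighed.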

Cystine [12] = assay: In-vivo inhibition of L-cystine crystallization in SLC3A1-knockout male mouse assessed as reduction in stone formation in bladder at 150 micromol/kg, po administered daily for 8 weeks; assay type: functional, organism-based; set-up: scale not given: the % may be the effect or the level left; details: dose 150.0 µmol/kg
[13] = Drug level in SLC3A1-knockout mouse urine assessed as (2R)-2-amino-3-[[(2R)-2-amino-3-(1,8-diazaspiro[4.5]decan-8-yl)-3-oxo-propyl]disulfanyl]propanoic acid metabolite concentration in urine at 150 micromol/kg, po measured after 24 hrs; assay type: ADME, organism-based; details: in vivo, dose 150 µmol/kg, read-out: Ct; in short: as §4
[14] = AUC (0 to t) in Slc3a1-knockout mouse by measuring total parent compound and (2R)-2-amino-3-[[(2R)-2-amino-3-(1,8-diazaspiro[4.5]decan-8-yl)-3-oxo-propyl]disulfanyl]propanoic acid metabolite at 150 micromol/kg, po or 30 micromol/kg, iv measured upto 24 hrs by LC-MS/MS analysis; assay type: ADME, organism-based; details: in vivo, dose 150 µmol/kg; in short: as §1
[15] = as §3, with “mouse by measuring (2R)-2-amino-3-[[(2R)-2-amino-3-(1,8-diazaspiro[4.5]decan-8-yl)-3-oxo-propyl]disulfanyl]propanoic acid metabolite” for “mouse”; assay type: ADME, organism-based; details: in vivo, dose 150 µmol/kg; in short: as §1
[16] = Half life in Slc3a1-knockout mouse at 150 micromol/kg, po or 30 micromol/kg, iv measured upto 24 hrs by LC-MS/MS analysis; assay type: ADME, organism-based; details: in vivo, dose 150 µmol/kg; in short: as §1
[17] = Toxicity in SLC3A1-knockout male mouse assessed as increase in body weight at 150 micromol/kg, po administered daily for 8 weeks; assay type: organism-based; details: in vivo, 1344 h, at 150 µmol/kg
[18] = Cmax in Slc3a1-knockout mouse by measuring (2R)-2-amino-3-[[(2R)-2-amino-3-(1,8-diazaspiro[4.5]decan-8-yl)-3-oxo-propyl]disulfanyl]propanoic acid metabolite at 150 micromol/kg, po or 30 micromol/kg, iv measured upto 24 hrs by LC-MS/MS analysis; assay type: ADME, organism-based; details: in vivo, dose 150 µmol/kg; in short: as §1
[19] = AUC (0 to t) in Slc3a1-knockout mouse at 150 micromol/kg, po or 30 micromol/kg, iv measured upto 24 hrs by LC-MS/MS analysis; assay type: ADME, organism-based; details: in vivo, dose 150 µmol/kg; in short: as §1
[20] = Cmax in Slc3a1-knockout mouse at 150 micromol/kg, po or 30 micromol/kg, iv measured upto 24 hrs by LC-MS/MS analysis; assay type: ADME, organism-based; details: in vivo, dose 150 µmol/kg; in short: as §1
[21] = Oral bioavailability in Slc3a1-knockout mouse at 150 micromol/kg or 30 micromol/kg measured upto 24 hrs by LC-MS/MS analysis; assay type: ADME, organism-based; details: in vivo, at 150 µmol/kg; in short: as §1
Cystine [22] = assay: Inhibition of L-cystine crystallization in millipore water at room temperature incubated for 72 hrs
In short: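 Supersaturated L-cystine (2.9 mM) in Millipore water was incubated with varying inhibitor concentrations for 72 h at room temperature and then centrifuged. L-cystine remaining in the supernatant was measured. EC50 was taken from dose–response curves as the concentration giving 50% inhibition of crystallization.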

[23] = Oral bioavailability in Slc3a1-knockout mouse by measuring (2R)-2-amino-3-[[(2R)-2-amino-3-(1,8-diazaspiro[4.5]decan-8-yl)-3-oxo-propyl]disulfanyl]propanoic acid metabolite at 150 micromol/kg or 30 micromol/kg measured upto 24 hrs by LC-MS/MS analysis; assay type: ADME, organism-based; details: in vivo, at 150 µmol/kg; in short: as §1
[24] = Oral bioavailability in Slc3a1-knockout mouse by measuring total parent compound and (2R)-2-amino-3-[[(2R)-2-amino-3-(1,8-diazaspiro[4.5]decan-8-yl)-3-oxo-propyl]disulfanyl]propanoic acid metabolite at 150 micromol/kg or 30 micromol/kg measured upto 24 hrs by LC-MS/MS analysis; assay type: ADME, organism-based; details: in vivo, at 150 µmol/kg; in short: as §1
[25] = Observed apparent oral clearance in Slc3a1-knockout mouse by measuring (2R)-2-amino-3-[[(2R)-2-amino-3-(1,8-diazaspiro[4.5]decan-8-yl)-3-oxo-propyl]disulfanyl]propanoic acid metabolite at 150 micromol/kg or 30 micromol/kg measured upto 24 hrs by LC-MS/MS analysis; assay type: ADME; details: in vivo, dose 150 µmol/kg; in short: as §1
[26] = Observed apparent oral clearance in Slc3a1-knockout mouse at 150 micromol/kg or 30 micromol/kg measured upto 24 hrs by LC-MS/MS analysis; assay type: ADME; details: in vivo, dose 150 µmol/kg; in short: as §1

Ratio (Cystine [3]) | Ratio (Cystine [9]) | Ratio (Cystine [10]) | pEC50 (Cystine [22]) | Compound | Drug metabolism [7] | F [21] [%] | F [23] [%] | F [24] [%] | other results
0.4 | 0.21 | 0.27 | 5.45 | COC(=O)[C@@H](N)CSSC[C@H](N)C(=O)OC | – | – | – | – | –
0.52 | 0.3 | 0.32 | 7.22 | CN1CCN(C(=O)[C@@H](N)CSSC[C@H](N)C(=O)N2CCN(C)CC2)CC1 | metabolite_detected | 2.3 | 25 | 18 | –

Compound | Ratio (Cystine [3]) | Ratio (Cystine [9]) | Ratio (Cystine [10]) | pEC50 (Cystine [22]) | Drug metabolism [7] | F [21] [%] | F [23] [%] | F [24] [%] | other results
N[C@@H](CSSC[C@H](N)C(=O)N1CCC2(CCCN2)CC1)C(=O)N1CCC2(CCCN2)CC1 | 0.01 | 0.01 | 0.04 | 7.53 | metabolite_detected | 16 | 27 | 22 | Activity [1]: 20.3 g; AUCt [2]: 40.963 µM·h; Vz/F_obs [4]: 0.007 micromol/kg/nmol/L; t1/2 [5]: 2.4 h; concentration [6]: 1 µM; Activity [8]: Non-toxic; Activity [11]: Non-toxic; Activity (Cystine [12]): 8%; concentration [13]: 2.1 µM; AUCt [14]: 59.505 µM·h; Vz/F obs [15]: 0.0108 micromol/kg/nmol/L; t1/2 [16]: 0.6 h; Activity [17]: 14.6%; Cmax [18]: 16.9 µM; AUCt [19]: 18.542 µM·h; Cmax [20]: 11.4 µM; CL/F_obs [25]: 0.003 micromol/kg/nmol/L/hr; CL/F_obs [26]: 0.008 micromol/kg/nmol/L/hr
